In ChEMBL document CHEMBL4765399, “Design, synthesis, and biological evaluation of 5-((8-methoxy-2-methylquinolin-4-yl)amino)-1H-indole-2-carbohydrazide derivatives as novel Nur77 modulators” (Eur J Med Chem, 2020):
pKd: −log10 of the molar value. Calls of active or inactive are those of the source. The rule behind the calls is not given here.

What was measured:
[1] = target: T1, Nuclear receptor subfamily 4immunitygroup A member 1 (Homo sapiens, UniProt P22736); test: Binding affinity to Nur77 ligand binding domain (unknown origin) at 10 uM by surface plasmon resonance analysis; conditions: filed as modulator
In short: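 Single-concentration SPR screen at 10.0 µM against Nur77-LBD; binding given as RU response.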

[2] = tested on: QGY-7703; test: Induction of apoptosis in human QGY-7703 cells assessed as increase in cleaved PARP level at 0.5 to 2 uM incubated for 12 hrs by Western blot analysis; assay type: functional, cell-based; conditions: dose 0.5-2 µM
In short: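 QGY-7703 (RPMI 1640, 10% FBS) and SMMC-7721 (DMEM) cells at 37 °C, 5% CO2, treated with graded concentrations for 12 h. RIPA lysates (40-80 µg protein) run on SDS-PAGE, transferred to nitrocellulose, immunoblotted for cleaved PARP; chemiluminescence read-out.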

[3] = tested on: HepG2; test: Induction of apoptosis in human HepG2 cells transfected with shNur77 assessed as increase in cleaved PARP level at 2 uM incubated for 12 hrs by Western blot analysis; assay type: functional, cell-based
In short: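 HepG2 carrying scrambled or Nur77 shRNA exposed to 2.0 µM for 12 h. RIPA lysates with protease/phosphatase inhibitors, 40-80 µg protein by BCA resolved on SDS-PAGE, moved to nitrocellulose, milk-blocked, probed overnight for PARP cleavage and Nur77 with HRP secondaries, chemiluminescent detection.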

[4] = tested on: HepG2; test: Antitumor activity against human HepG2 cells xenografted in BALB/c mouse assessed as induction of ER stress by measuring increase in bip level in tumor tissue at 10 to 20 mg/kg/day, ip administered for 15 days by western blot analysis; assay type: functional, organism-based; conditions: dose 10-20 mg/kg/day, time 15.0 day
In short: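 HepG2 cells (5×10^6) injected subcutaneously into flanks of 4-week-old male Balb/c nude mice. At about 100 mm³, 15 mice were randomized to vehicle, 10 or 20 mg/kg i.p. once daily for 15 days. Tumors were then excised for immunostaining of paraffin sections (5 μm) or for western blot.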

[5] = tested on: HepG2; test: Upregulation of RXRalpha expression in human HepG2 cells at 2 uM incubated for 2 to 12 hrs by Western blot analysis; assay type: functional, cell-based; conditions: time 2-12 hrs
In short: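 HepG2 cells given 2.0 µM for the indicated times. RXRα, RARγ and Nur77 detected by western blot: RIPA lysis with protease and phosphatase inhibitors, 40-80 µg protein by SDS-PAGE, nitrocellulose, 5% milk block, primary antibody overnight, HRP secondary, chemiluminescence read-out.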

[6] = tested on: HepG2; test: Induction of apoptosis in human HepG2 cells assessed as increase in cleaved PARP level at 0.5 to 2 uM incubated for 12 hrs by Western blot analysis; assay type: functional, cell-based; conditions: dose 0.5-2 µM
In short: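 HepG2 cells exposed 12 h to graded concentrations. RIPA lysates with protease/phosphatase inhibitors, 40–80 µg protein by SDS-PAGE onto nitrocellulose, probed for PARP cleavage, chemiluminescent detection.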

[7] = tested on: HepG2; test: Disruption of mitochondrial membrane potential in human HepG2 cells transfected with shNur77 assessed as red fluorescence intensity at 2 uM incubated for 12 hrs by JC-1 staining based flow cytometry (reference value: 21319 units); assay type: functional
[8] = target: T1, Nuclear receptor subfamily 4immunitygroup A member 1; test: Modulation of Nur77 in human HepG2 cells assessed as induction of Nur77 translocation into cytoplasm from nucleus by measuring decrease in protein expression in nucleus at 2 uM by western blot analysis; assay type: subcellular; conditions: filed as modulator, time 1-8 hrs, TDE = time-dependent effect
In short: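 HepG2 given 2.0 µM for set times; cells swollen 10 min on ice in HEPES/NaCl/EDTA/CaCl2/MgCl2 buffer, 0.1% NP40 added, spun 15000 rpm 3 min at 4 °C giving cytoplasmic supernatant; pellet extracted in RIPA. Fractions blotted for Nur77, with PARP (nuclear) and tubulin (cytoplasmic) as loading controls.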

[9] = tested on: HepG2; test: Induction of apoptosis in human HepG2 cells assessed as live cells at 2 uM incubated for 12 hrs by Annexin V-FITC/PI staining based flow cytometry (reference value: 90.7 to 94%); assay type: functional
[10] = tested on: Mus musculus; test: Induction of Nur77 expression in tumor tissue of BALB/c mouse xenografted with human HepG2 cells at 10 to 20 mg/kg/day, ip administered for 15 days by western blot analysis; conditions: dose 10-20 mg/kg/day, time 15.0 day
[11] = tested on: HepG2; test: Induction of apoptosis in human HepG2 cells assessed as live cells at 1 uM incubated for 12 hrs by Annexin V-FITC/PI staining based flow cytometry (reference value: 94%); assay type: functional
[12] = target: T1, Nuclear receptor subfamily 4immunitygroup A member 1; test: Binding affinity to Nur77 ligand binding domain (unknown origin) assessed as decrease in fluorescence intensity of protein at 332 nm at 0.2 to 4 uM by fluorescence titration based analysis; conditions: filed as modulator, dose 0.2-4 µM
In short: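 Intrinsic tryptophan fluorescence quench: 1 μM Nur77-LBD titrated with 0–4 μM ligand in about 0.2 μM steps (20 points). After 30 min at room temperature, read at 25 °C, excitation 280 nm, emission 340 nm. KD fitted to a two-state 1:1 complex model.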

[13] = tested on: HepG2; test: Induction of apoptosis in human HepG2 cells assessed as cleaved caspase-9 expression at 2 uM pretreated with ER stress inhibitor, 4-PBA for 2 hrs followed by incubation with compound for 12 hrs by Western blot analysis; assay type: functional, cell-based
In short: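 HepG2 cells grown to confluence were pretreated 2 h with 2 mM 3-MA (autophagy inhibitor) or 2 mM 4-PBA (ER stress inhibitor), then exposed to compound for 12 h. Proteins (40–80 µg, RIPA lysate) were resolved by SDS-PAGE and blotted for PARP, cleaved caspase-3/-9, Bcl-2 and Bax, with chemiluminescent detection.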

[14] = tested on: HepG2; test: Induction of endoplasmic reticulum stress in Nur77 […] human HepG2 cells assessed as CHOP protein expression at 2 uM incubated for 6 to 12 hrs by Western blot analysis; assay type: functional, cell-based; conditions: time 6-12 hrs
In short: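 HepG2 and shNur77 HepG2 exposed to DMSO or 2.0 µM for 6 and 12 h; lysates immunoblotted for TRB3, Bip, CHOP and Nur77 (SDS-PAGE, nitrocellulose, overnight primary antibodies, HRP secondary, chemiluminescence).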

[15] = target: T1, Nuclear receptor subfamily 4immunitygroup A member 1; test: Binding affinity to Nur77 ligand binding domain (unknown origin) assessed as dissociation constant by surface plasmon resonance analysis
In short: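 SPR with Nur77-LBD, analyte injected at a series of concentrations; KD (equilibrium dissociation constant) and association/dissociation kinetics derived from the sensorgrams.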

[16] = tested on: HepG2; test: Induction of apoptosis in human HepG2 cells assessed as increase in cleaved PARP level pretreated with nuclear export inhibitor, LMB followed by incubation with compound for 12 hrs by western blot analysis; assay type: functional, cell-based
[17] = tested on: SMMC-7721; test: Induction of autophagy in human SMMC-7721 cells assessed as increase in LC3-II expression measured after 12 hrs by Western blot analysis; assay type: functional, cell-based; conditions: dose 0.5-2 µM
In short: (§1)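 HepG2, QGY-7703 and SMMC-7721 treated with graded concentrations for 12 h. Lysed in RIPA with inhibitors; 40-80 µg protein separated by SDS-PAGE, blotted to nitrocellulose, blocked 1 h in 5% milk, primary antibodies overnight (LC3, Beclin1, Bip, CHOP, TRB3), HRP secondaries, chemiluminescence.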

[18] = tested on: HepG2; test: Induction of autophagy in human HepG2 cells assessed as increase in Beclin 1 expression measured after 12 hrs by Western blot analysis; assay type: functional, cell-based; conditions: dose 0.5-2 µM; in short: as §1

T1 sequence (P22736 whole entry, the tested form may be a part): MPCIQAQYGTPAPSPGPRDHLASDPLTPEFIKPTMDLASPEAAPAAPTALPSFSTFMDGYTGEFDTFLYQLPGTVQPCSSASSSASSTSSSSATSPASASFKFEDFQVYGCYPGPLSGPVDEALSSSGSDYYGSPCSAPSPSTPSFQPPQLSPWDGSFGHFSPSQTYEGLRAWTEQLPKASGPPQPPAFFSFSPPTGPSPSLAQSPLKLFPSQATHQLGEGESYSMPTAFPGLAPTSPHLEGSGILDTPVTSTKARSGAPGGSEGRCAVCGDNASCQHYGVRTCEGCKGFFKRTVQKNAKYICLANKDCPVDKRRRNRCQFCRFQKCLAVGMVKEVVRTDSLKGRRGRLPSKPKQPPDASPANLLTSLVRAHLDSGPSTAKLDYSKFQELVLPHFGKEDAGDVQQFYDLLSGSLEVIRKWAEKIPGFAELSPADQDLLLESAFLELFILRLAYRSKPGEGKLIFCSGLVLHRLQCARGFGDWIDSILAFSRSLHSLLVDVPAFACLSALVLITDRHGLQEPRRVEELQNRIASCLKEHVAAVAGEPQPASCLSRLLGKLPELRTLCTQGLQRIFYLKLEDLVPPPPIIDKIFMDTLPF

Activity [1]: 91.6 RU | Activity [8]: Tde | Activity [12]: Active | pKd [15]: 5.45 | Activity ([15]; filed as modulator): Dose-dependent effect
SMILES: COc1cccc2c(Nc3ccc4[nH]c(C(=O)N/N=C/c5ccc(SC)cc5)cc4c3)cc(C)nc12
Activity [2]: Dose-dependent effect | Activity [3]: inactive | Activity [4]: Active | Activity [5]: inactive | Activity [6]: Dose-dependent effect | Activity [7]: 18938 U | Activity [9]: 8.8% | Activity [10]: Active | Activity [11]: 65% | Activity [13]: inactive | Activity [14]: inactive | Activity [16]: inactive | Activity [17]: Dose-dependent effect | Activity [18]: Dose-dependent effect
